Measurements of several laboratories.
Compare with care: the assays were run in different laboratories.
Target: NT-3 growth factor receptor (NTRK3, Homo sapiens, UniProt Q16288)

Structure (SMILES) | observed | technique | tested at | remaining binding [%]
C[C@H]1CCN(c2nccc(-c3cnn4ncccc34)n2)C1 | binding | – | 1 µM | 63
CN1CCN(c2cnc3c(C4CCN(C(=O)c5ccc(OC(F)(F)F)cc5N)CC4)ncnc3c2)CC1 | cell-free assay | competition with immobilised ligand | 1 µM | 100
CN(C)c1nccc(-c2cnn3ncccc23)n1 | binding | – | 1 µM | 72
CO[C@@H](C)c1c(Nc2ccc([C@H](N(C)C(=O)C3CCS(=O)(=O)CC3)C(F)(F)F)cc2)cnc2cc(Cl)nn12 | cell-free assay | competition with immobilised ligand | 1 µM | 100
O=C(NCCCN1CCOCC1)c1ccc(Nc2ncc(Cl)c(-c3ccc(Cl)s3)n2)cc1 | binding | competition with immobilised ligand | 1 µM | 46
F[C@@H]1CCN(c2nccc(-c3cnn4ncccc34)n2)C1 | binding | – | 1 µM | 100
Cc1cc(NC(=O)c2cccc(S(F)(F)(F)(F)F)c2)cc(-n2ccn3nc(-c4cccnc4)cc23)c1 | cell-free assay | competition with immobilised ligand | 1 µM | 27.2
Cc1cnc(Nc2ccc(C(=O)N3CCC(N4CCCC4)CC3)cc2)nc1-c1cc2ccccc2s1 | binding | competition with immobilised ligand | 1 µM | 16
Cc1cnn2ncc(-c3ccnc(N(C)C)n3)c2c1 | binding | – | 1 µM | 73
CSc1cccnc1N1CCN(Cc2nc3ccccc3[nH]2)CC1 | cell-free assay | competition with immobilised ligand | 1 µM | 83
O=C(c1ccc(Nc2ncc(Cl)c(-c3ccc(Cl)s3)n2)cc1)N1CCC(N2CCCC2)CC1 | binding | competition with immobilised ligand | 1 µM | 24
COc1cnc(Nc2cccc(S(N)(=O)=O)c2)nc1N1CCN(c2ccccc2)CC1 | binding | competition with immobilised ligand | 1 µM | 61
O=C(NCC1CCOCC1)c1n[nH]cc1NC(=O)c1c(F)cccc1F | binding | competition with immobilised ligand | 1 µM | 98
FC(F)(F)Oc1cccc(-c2cnc3ccc(-c4ccncc4)nn23)c1 | cell-free assay | competition with immobilised ligand | 5 µM | 20
c1cncc(-c2cccc(Nc3nccc(NC4CCCCC4)n3)c2)c1 | binding | competition with immobilised ligand | 10 µM | 27
CC1CCCN1c1nccc(-c2cnn3ncccc23)n1 (stereo not shown) | binding | – | 1 µM | 100
O=C(N1CCS(=O)(=O)CC1)N1C[C@H](c2ccc(OC(F)(F)F)cc2)C[C@H](c2nc(C3CC3)no2)C1 | cell-free assay | competition with immobilised ligand | 1 µM | 100
CCN1CCN(Cc2ccc(C(=O)Nc3ccc(C)c(Oc4ccc5c(c4)CC(=O)N5)c3)cc2C(F)(F)F)CC1 | binding | competition with immobilised ligand | 1 µM | 68
N[C@H]1CCN(c2nccc(-c3cnn4ncccc34)n2)C1 | binding | – | 1 µM | 85
O=c1nc(-c2ccccn2)sc2ccccc12 | cell-free assay | competition with immobilised ligand | 1 µM | 72
CNC(=O)[C@@H]1CC[C@@H](n2c(-c3ccc4cnccc4c3)nc3ccc(C(=O)NCc4cccc(C(N)=O)c4)cc32)C1 | binding | competition with immobilised ligand | 1 µM | 100
CN(C)c1nccc(-c2cnc3ncccn23)n1 | binding | – | 1 µM | 78
